What all share (type): functional
Assay [1] deals with Rattus norvegicus. Description: Inhibition of egg albumin-induced allergic bronchospasm in sensitized, spontaneously breathing and anesthesized Harlan-Wistar rat assessed as inhibition of control allergic hypotension response at 2 mg/kg, iv administered 1 min prior to antigen challenge. The method, boiled down: (§1)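 Male Harlan-Wistar rats (225–275 g) were sensitized with EA im (1 mg/rat) plus pertussis vaccine ip. After 13–15 days they were urethane-anesthetized (1.5 g/kg ip). Drug was given intraduodenally in methocel or iv in saline, then EA 2 mg/rat iv. Pulmonary ventilation pressure and mean arterial pressure were recorded. Individual responses were compared with a separate vehicle-control group mean; 4–15 rats/group.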

Assay [2] deals with Mast cell. Description: Inhibition of histamine release in Sprague-Dawley rat peritoneal mast cells at 20 uM after 10 mins by fluorimetry relative to control. The method, boiled down: (§2)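 Peritoneal lavage cells from male Sprague–Dawley rats (200–300 g) were sensitized for 2 h at 37 °C in rat anti-EA serum with heparin. Cells were resuspended in buffered HBSS and challenged with EA. Drug was added together with antigen. After 10 min incubation, histamine was measured fluorimetrically. % inhibition was calculated versus release without drug.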

Assay [3] relates to Rattus norvegicus. Description: Inhibition of egg albumin-induced allergic bronchospasm in sensitized, spontaneously breathing and anesthesized Harlan-Wistar rat assessed as drop in pulmonary arterial blood pressure at 2 mg/kg, iv administered 1 min prior to antigen challenge (reference value: 36.4 +/- 3.5 %). The gist of the method:
as §1

In assay [4] the test system is Mast cell. Put plainly: Inhibition of histamine release in Sprague-Dawley rat peritoneal mast cells at 5 uM after 10 mins by fluorimetry relative to control. The gist of the method: as §2
The test system of assay [5] is Mast cell. Description: Inhibition of histamine release in Sprague-Dawley rat peritoneal mast cells at 1.25 uM after 10 mins by fluorimetry relative to control. The gist of the method: as §2
Assay [6] deals with Rattus norvegicus. Description: Inhibition of egg albumin-induced allergic bronchospasm in sensitized, spontaneously breathing and anesthesized Harlan-Wistar rat assessed as drop in mean arterial blood pressure at 2 mg/kg, iv administered 1 min prior to antigen challenge (reference value: 49.7+/- 1.9 %). The gist of the method:
as §1

The test system of assay [7] is Rattus norvegicus. Put plainly: Antiallergic activity against egg albumin-induced anaphylaxis in iv dosed sensitized rat compound administered 15 mins prior to antigen challenge as single dose by passive cutaneous anaphylaxis test. The gist of the method:
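Male Sprague–Dawley or Wistar rats (100–150 g) were passively sensitized by two intradermal dilutions of rat anti-egg-albumin serum, which was mainly IgE and raised with EA im (10 mg/kg) plus killed pertussis vaccine iv. After 48 h, drug or vehicle was given. Rats were then challenged iv with EA plus Evans Blue (25 mg/kg each). Spot diameter was read 20–30 min later; ≥5 rats/compound. % inhibition was calculated versus control mean diameter.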

The test system of assay [8] is Rattus norvegicus. Put plainly: Inhibition of egg albumin-induced allergic bronchospasm in sensitized, spontaneously breathing and anesthesized Harlan-Wistar rat assessed as inhibition of control allergic bronchospasm response at 2 mg/kg, iv administered 1 min prior to antigen challenge. The method, boiled down:
as §1

Assay [9] has as its system Rattus norvegicus. Put plainly: Inhibition of egg albumin-induced allergic bronchospasm in sensitized, spontaneously breathing and anesthesized Harlan-Wistar rat assessed as inhibition of control allergic hypotension response compound administered intraduodenally 15 min prior to antigen challenge. As to conditions: in the assay text read “bronchospasm response” for “hypotension response”. The method, boiled down: as §1

The test system of assay [10] is Rattus norvegicus. Description: Inhibition of egg albumin-induced allergic bronchospasm in sensitized, spontaneously breathing and anesthesized Harlan-Wistar rat assessed as inhibition of control allergic bronchospasm response at 12.5 mg/kg administered intraduodenally 15 min prior to antigen challenge. To be noted: route intraduodenal. The gist of the method: as §1

The test system of assay [11] is Rattus norvegicus. Put plainly: Inhibition of egg albumin-induced allergic bronchospasm in sensitized, spontaneously breathing and anesthesized Harlan-Wistar rat assessed as drop in pulmonary arterial blood pressure at 50 mg/kg administered intraduodenally 15 min prior to antigen challenge (reference value: 32.2 +/- 4.7 %). To be noted: route intraduodenal. The gist of the method:
as §1

The subject of assay [12] is Rattus norvegicus. Description: Inhibition of egg albumin-induced allergic bronchospasm in sensitized, spontaneously breathing and anesthesized Harlan-Wistar rat assessed as inhibition of control allergic bronchospasm response at 50 mg/kg administered intraduodenally 15 min prior to antigen challenge. To be noted: route intraduodenal. The method, boiled down: as §1

Assay [13] relates to Rattus norvegicus. Description: Inhibition of egg albumin-induced allergic bronchospasm in sensitized, spontaneously breathing and anesthesized Harlan-Wistar rat assessed as inhibition of control allergic bronchospasm response at 3.125 mg/kg administered intraduodenally 15 min prior to antigen challenge. As to conditions: route intraduodenal. The method, boiled down: as §1

Assay [14] has as its system Rattus norvegicus. Description: Inhibition of egg albumin-induced allergic bronchospasm in sensitized, spontaneously breathing and anesthesized Harlan-Wistar rat assessed as inhibition of control allergic bronchospasm response at 1.56 mg/kg administered intraduodenally 15 min prior to antigen challenge. To be noted: route intraduodenal. The method, boiled down:
as §1

The subject of assay [15] is Rattus norvegicus. Put plainly: Inhibition of egg albumin-induced allergic bronchospasm in sensitized, spontaneously breathing and anesthesized Harlan-Wistar rat assessed as drop in mean arterial blood pressure at 3.125 mg/kg administered intraduodenally 15 min prior to antigen challenge (reference value: 46.3 +/- 3.5 %). As to conditions: route intraduodenal. The method, boiled down: as §1

Assay [16] deals with Rattus norvegicus. Description: Inhibition of egg albumin-induced allergic bronchospasm in sensitized, spontaneously breathing and anesthesized Harlan-Wistar rat assessed as drop in mean arterial blood pressure at 6.25 mg/kg administered intraduodenally 15 min prior to antigen challenge (reference value: 46.3 +/- 3.5 %). As to conditions: route intraduodenal. The gist of the method: as §1

The test system of assay [17] is Rattus norvegicus. Put plainly: Inhibition of egg albumin-induced allergic bronchospasm in sensitized, spontaneously breathing and anesthesized Harlan-Wistar rat assessed as inhibition of control allergic hypotension response at 6.25 mg/kg administered intraduodenally 15 min prior to antigen challenge. To be noted: route intraduodenal. The gist of the method: as §1

The subject of assay [18] is Rattus norvegicus. Put plainly: Inhibition of egg albumin-induced allergic bronchospasm in sensitized, spontaneously breathing and anesthesized Harlan-Wistar rat assessed as drop in mean arterial blood pressure at 12.5 mg/kg administered intraduodenally 15 min prior to antigen challenge (reference value: 46.3 +/- 3.5 %). To be noted: route intraduodenal. The gist of the method: as §1

Assay [19] has as its system Rattus norvegicus. Description: Inhibition of egg albumin-induced allergic bronchospasm in sensitized, spontaneously breathing and anesthesized Harlan-Wistar rat assessed as drop in pulmonary arterial blood pressure at 3.125 mg/kg administered intraduodenally 15 min prior to antigen challenge (reference value: 32.2 +/- 4.7 %). To be noted: route intraduodenal. The method, boiled down: as §1

For assay [20], the system named is Rattus norvegicus. Put plainly: Inhibition of egg albumin-induced allergic bronchospasm in sensitized, spontaneously breathing and anesthesized Harlan-Wistar rat assessed as inhibition of control allergic hypotension response at 3.125 mg/kg administered intraduodenally 15 min prior to antigen challenge. To be noted: route intraduodenal. The gist of the method:
as §1

The test system of assay [21] is Rattus norvegicus. Put plainly: Inhibition of egg albumin-induced allergic bronchospasm in sensitized, spontaneously breathing and anesthesized Harlan-Wistar rat assessed as inhibition of control allergic hypotension response at 50 mg/kg administered intraduodenally 15 min prior to antigen challenge. To be noted: route intraduodenal. The method, boiled down: as §1

Assay [22] has as its system Rattus norvegicus. Put plainly: Inhibition of egg albumin-induced allergic bronchospasm in sensitized, spontaneously breathing and anesthesized Harlan-Wistar rat assessed as drop in pulmonary arterial blood pressure at 6.25 mg/kg administered intraduodenally 15 min prior to antigen challenge (reference value: 32.2 +/- 4.7 %). To be noted: route intraduodenal. The gist of the method:
as §1

Assay [23] relates to Rattus norvegicus. Description: Inhibition of egg albumin-induced allergic bronchospasm in sensitized, spontaneously breathing and anesthesized Harlan-Wistar rat assessed as inhibition of control allergic bronchospasm response at 6.25 mg/kg administered intraduodenally 15 min prior to antigen challenge. To be noted: route intraduodenal. The gist of the method: as §1
Assay [24] deals with Rattus norvegicus. Description: Inhibition of egg albumin-induced allergic bronchospasm in sensitized, spontaneously breathing and anesthesized Harlan-Wistar rat assessed as inhibition of control allergic bronchospasm response compound administered intraduodenally 15 min prior to antigen challenge. The gist of the method: as §1
Assay [25] relates to Rattus norvegicus. Put plainly: Inhibition of egg albumin-induced allergic bronchospasm in sensitized, spontaneously breathing and anesthesized Harlan-Wistar rat assessed as drop in pulmonary arterial blood pressure at 12.5 mg/kg administered intraduodenally 15 min prior to antigen challenge (reference value: 32.2 +/- 4.7 %). As to conditions: route intraduodenal. The method, boiled down: as §1

Assay [26] has as its system Rattus norvegicus. Put plainly: Inhibition of egg albumin-induced allergic bronchospasm in sensitized, spontaneously breathing and anesthesized Harlan-Wistar rat assessed as drop in pulmonary arterial blood pressure at 1.56 mg/kg administered intraduodenally 15 min prior to antigen challenge (reference value: 32.2 +/- 4.7 %). To be noted: route intraduodenal. The method, boiled down:
as §1

For assay [27], the system named is Rattus norvegicus. Description: Inhibition of egg albumin-induced allergic bronchospasm in sensitized, spontaneously breathing and anesthesized Harlan-Wistar rat assessed as drop in mean arterial blood pressure at 1.56 mg/kg administered intraduodenally 15 min prior to antigen challenge (reference value: 46.3 +/- 3.5 %). As to conditions: route intraduodenal. The gist of the method: as §1

The subject of assay [28] is Rattus norvegicus. Description: Inhibition of egg albumin-induced allergic bronchospasm in sensitized, spontaneously breathing and anesthesized Harlan-Wistar rat assessed as inhibition of control allergic hypotension response at 12.5 mg/kg administered intraduodenally 15 min prior to antigen challenge. As to conditions: route intraduodenal. The gist of the method:
as §1

The subject of assay [29] is Rattus norvegicus. Put plainly: Inhibition of egg albumin-induced allergic bronchospasm in sensitized, spontaneously breathing and anesthesized Harlan-Wistar rat assessed as drop in mean arterial blood pressure at 50 mg/kg administered intraduodenally 15 min prior to antigen challenge (reference value: 46.3 +/- 3.5 %). As to conditions: route intraduodenal. The gist of the method:
as §1

The test system of assay [30] is Rattus norvegicus. Description: Inhibition of egg albumin-induced allergic bronchospasm in sensitized, spontaneously breathing and anesthesized Harlan-Wistar rat assessed as inhibition of control allergic hypotension response at 1.56 mg/kg administered intraduodenally 15 min prior to antigen challenge. As to conditions: route intraduodenal. The method, boiled down: as §1

In the case of `O=C([O-])c1cc(=O)c2c(OCC(O)COc3cccc4oc(C(=O)[O-])cc(=O)c34)cccc2o1.[Na+].[Na+]` [CROMOLYN SODIUM], the inhibition in vivo (as a rule, the relative decrease from the control value, in per cent) at 2 mg/kg was determined as 22.4% in assay [1], 13% in [3], 38.8% in assay [6] and 63.8% in assay [8]. The inhibition – broadly, the change of the read-out against control, counted positive when it falls – at 20 µM in assay [2] is 75%. In [4], this compound registered an inhibition at 5 µM of 50%. In assay [5], this compound showed an inhibition at 1.25 µM of 20%. In addition, in assay [7], the ED50 – broadly, the dose that gives a 50% effect, or the effect in half of the subjects – was found to be 0.6 mg/kg.

In the case of `CCCCCCc1sc2nc(C(=O)[O-])nc([O-])c2c1C.O.[Na+].[Na+]`, the inhibition entry in assay [9] and in [24] was “Dose-dependent effect” throughout. The ED50 in [9] (intraduodenal) and in [24] (intraduodenal) was 3.8 mg/kg each time. The inhibition in vivo at 12.5 mg/kg in [10] came to 41%; in assay [18], 55.2%; in assay [25], 21.6%; in [28] it was 0%. Moreover, the inhibition in vivo at 50 mg/kg in assay [11] was found to be 14%; in [12], 61.2%; in assay [21] it was 14%; in [29] it was 45%. In addition, the inhibition in vivo at 3.125 mg/kg is 28.3% in [13], 47.6% in [15], 27.6% in [19] and 15.4% in [20]. In addition, the inhibition in vivo at 1.56 mg/kg in assay [14] was 9.4%; in assay [26] it was 42%; in assay [27] it was 63.8%; in assay [30], 0%. Also, the inhibition in vivo at 6.25 mg/kg in assay [16] turned out to be 38.4%; in assay [17], 28.8%; in [22] it was 28%; in [23], 34.2%.

(Values after ChEMBL document CHEMBL3244400, “Synthesis of 3,4-dihydro-4-oxothieno[2,3-d]pyrimidine-2-carboxylates, a new series of orally active antiallergy agents” (J Med Chem, 1979).)
